Calb FLC – C. albicans growth modulation with fluconazole | growth inhibition, % (test concentration not listed) | C. albicans CaCi-2 (fluconazole-resistant clinical isolate) + fluconazole, Alamar Blue growth, 48 h | actives 0.57% (n = 300,000);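 active means growth inhibition above about 58% in most replicates, limit read from the data, passing the limit was not always enough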;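 further: all wells also contain fluconazole at 8 µg/ml as a sub-toxic cotreatment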
HGIII-sPLA2 inh – Inhibits HGIII-sPLA2 liposome hydrolysis, primary screen; QFRET BODIPY PC-A2 liposome hydrolysis, fluorescence; inhibition, % at 12.2 µM; actives 0.56% (n = 370,000);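 active means inhibition above mean plus 3 SD of compounds lying within the high and low control bounds, cut at about 19% in these data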
ARFGAP1 inh – inhibits rat ARF GTPase activating protein 1; Q62848; Arfgap1-stimulated ARF1 GTP hydrolysis, GDP FP detection; inhibition, % at 16.5 µM; actives 0.26% (n = 360,000); AID 651572;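 active means inhibition above a per-plate limit, mean inhibition of low control wells plus 3 SD, cut at about 25% in these data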
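System: truncated rat Arfgap1 GAP domain / Medium: HEPES-based buffer, pH 7.5 / Also added: N-terminally truncated human ARF1-GTP substrate / Incubation: enzyme reaction 120 min at 25 °C after 20 min preincubation / Measured by: FP of antibody-bound GDP Alexa 633 tracer, ex 620/em 688 nm / Replicates: singlicate, each compound tested once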
ASAP1 GAP inh – ASAP1 ArfGAP inhibition; actives 0.19% (n = 360,000); ASAP1-stimulated ARF1 GTP hydrolysis, GDP FP detection; AID 624377; Q9ULH1; inhibition, % at 16.5 µM; in the data active means inhibition above about 25%
Target sequence (Q9ULH1 325-724 limits assumed): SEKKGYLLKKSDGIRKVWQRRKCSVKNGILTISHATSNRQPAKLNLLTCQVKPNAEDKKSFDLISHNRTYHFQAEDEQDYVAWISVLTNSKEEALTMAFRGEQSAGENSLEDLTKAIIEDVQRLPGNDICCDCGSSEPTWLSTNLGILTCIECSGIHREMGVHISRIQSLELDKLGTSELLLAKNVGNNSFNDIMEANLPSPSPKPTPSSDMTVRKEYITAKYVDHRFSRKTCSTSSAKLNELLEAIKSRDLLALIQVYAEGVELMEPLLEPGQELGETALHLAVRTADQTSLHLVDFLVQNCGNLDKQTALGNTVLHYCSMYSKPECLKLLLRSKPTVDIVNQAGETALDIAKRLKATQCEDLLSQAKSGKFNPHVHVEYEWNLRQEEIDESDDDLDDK
SKKanGAS inh – inhibitors of SKKanGAS S. pyogenes growth in kanamycin (SK-promoter or general growth effect) | BacTiter-Glo, 6 h | inhibition, % at 7.5 µM | actives 1.3% (n = 300,000) | AID 1662;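 active means mean replicate score, as percent of positive control median, at least 50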;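 further: strain carries kanamycin resistance gene driven by streptokinase promoter and grows in 40 µg/ml kanamycin; loss of luminescence reflects streptokinase promoter inhibition or plain growth inhibition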
Hits are given with their value; 0 = inactive; - = not tested or not shown. Shown are actives, neighbours in structure and some others; about 2.3% of the full set was active somewhere.

SMILES | Calb FLC | HGIII-sPLA2 inh | ARFGAP1 inh | ASAP1 GAP inh | SKKanGAS inh
CC(NC(=O)c1ccc([N+](=O)[O-])o1)C12CC3CC(CC(C3)C1)C2 (centres undefined) | 0 | 0 | 0 | 0 | 57
COC(=O)c1cc(-c2ccccc2OC)c(=O)n2c1CCC2 | - | 0 | - | - | -
CCOC(=O)c1cc(-c2cccs2)nc2c1c(C)nn2-c1ccccn1 | 0 | 0 | 0 | 0 | 58
CSCCNC(=O)C1(C)CCN1C(=O)c1ccc(C(C)(C)C)cc1 (centres undefined) | - | 0 | 0 | 0 | -
CCOC(=O)c1c(O)cc(C)cc1Nc1ccccc1 | 0 | 0 | 0 | 0 | 51
O=C1C(=O)c2ccccc2C(O)=C1c1ccccc1F | 0 | 0 | 0 | 0 | 0
COCCN1C(=O)/C(=C/c2ccc(OCc3ccc(C(=O)O)cc3)c(OC)c2)SC1=Nc1ccccc1 | 0 | 0 | 0 | 0 | 91.0
CCCCCCCCCCCCCCCC[n+]1cccc(C(=O)N(CC)CC)c1 | 0 | 0 | 0 | 0 | 92
COc1cccc(-c2cc(C(F)(F)F)nc(N3CCC(C)CC3)n2)c1 | 0 | 0 | 0 | 0 | 68
O=S1(=O)c2cc(Cl)ccc2N2CCC[C@@H]2CN1Cc1ccc(Cl)c(Cl)c1 | - | 0 | 0 | 0 | -
CCCCCc1ccc(OCCOCCn2c[n+](C)c3ccccc32)c(CCCCC)c1 | 104 | - | - | - | 84
Cc1cccc(Nc2nc(N)nc(CN3CCN(c4ccc(F)cc4)CC3)n2)c1 | 0 | 0 | 0 | 0 | 65

Source: PubChem
